We go through 24 compounds from ChEMBL document CHEMBL1134619, “Arylcyclopropanecarboxyl guanidines as novel, potent, and selective inhibitors of the sodium hydrogen exchanger isoform-1” (J Med Chem, 2001).

The target in data set [1] is Sodium/hydrogen exchanger 1 (Homo sapiens, UniProt P19634). Nature of the data set: Screened in AP1 cells expressing human NHE-1 for sodium hydrogen exchange activity. It counts as functional, cell-based. In short, it runs like this:
(§1)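 AP1 cell monolayers expressing the given human NHE isoform, loaded with BCECF-AM (5 µM final, 30 min, room temperature) in NaCl-HEPES pH 7.3. Acid load by NH4Cl-HEPES for 9 min, then washes in Na+-free choline buffer. Drug preincubation 7.5 min, then NaCl added (135 mM final). Fluorescence 485/444 nm excitation ratio (538 nm emission) read after 5 min, minus no-NaCl activity. IC50 from 8-point dose-response curve, mean ± SEM of several experiments.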

The nature of data set [2]: Oral bioavailability in rat. Conditions: in vivo. In kind it is ADME, organism-based. In short, it runs like this: (§2)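 Rats (n = 3) given a single 10 µmol/kg dose either intra-arterially or orally. Plasma samples analysed by LC/MS/MS. PK parameters are means ± SEM of the three animals.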
Data set [3] can be described thus: Half life period in rats was determined. The settings on record: rat, in vivo. It counts as ADME, organism-based. In short, it runs like this:
as §2

A short description of data set [4]: Plasma clearance in rats was determined. In kind it is ADME, organism-based. Conditions: rat. A digest of the protocol: as §2
Data set [5] in a line: Volume distribution at steady state in rats was determined. Conditions: rat, in vivo; read-out: VSS. In kind it is ADME, organism-based. In short, it runs like this:
as §2

In data set [6] the target is T1, Sodium/hydrogen exchanger 3 (Homo sapiens, UniProt P48764).
T1 sequence (P48764 whole entry): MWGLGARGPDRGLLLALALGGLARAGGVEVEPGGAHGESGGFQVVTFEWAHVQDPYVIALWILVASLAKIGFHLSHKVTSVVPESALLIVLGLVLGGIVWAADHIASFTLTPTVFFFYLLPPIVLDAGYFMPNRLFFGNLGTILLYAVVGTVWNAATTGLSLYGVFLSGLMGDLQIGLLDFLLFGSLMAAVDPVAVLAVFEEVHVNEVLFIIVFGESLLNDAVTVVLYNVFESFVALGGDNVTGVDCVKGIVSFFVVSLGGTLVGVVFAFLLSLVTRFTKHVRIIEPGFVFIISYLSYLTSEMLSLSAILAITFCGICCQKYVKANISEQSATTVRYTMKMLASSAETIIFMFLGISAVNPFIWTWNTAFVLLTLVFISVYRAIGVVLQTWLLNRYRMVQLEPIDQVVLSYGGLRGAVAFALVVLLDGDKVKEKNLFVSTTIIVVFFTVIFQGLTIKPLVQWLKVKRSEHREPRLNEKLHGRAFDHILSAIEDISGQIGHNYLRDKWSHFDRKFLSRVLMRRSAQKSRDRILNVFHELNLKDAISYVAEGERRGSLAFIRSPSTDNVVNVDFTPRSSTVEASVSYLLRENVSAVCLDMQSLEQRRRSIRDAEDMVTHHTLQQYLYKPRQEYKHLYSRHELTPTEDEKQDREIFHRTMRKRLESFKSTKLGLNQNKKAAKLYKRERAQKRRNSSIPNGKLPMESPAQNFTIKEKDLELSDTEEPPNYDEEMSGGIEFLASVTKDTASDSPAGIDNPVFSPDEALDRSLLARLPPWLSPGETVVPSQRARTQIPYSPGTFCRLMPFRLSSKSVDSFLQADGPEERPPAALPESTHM
Put plainly: Compound is screened in AP1 cells expressing human NHE-3 for sodium hydrogen exchange activity. In kind it is functional, cell-based. A digest of the protocol:
as §1

Data set [7] has as its target T2, Sodium/hydrogen exchanger 5 (Homo sapiens, UniProt Q14940).
T2 sequence (Q14940 whole entry): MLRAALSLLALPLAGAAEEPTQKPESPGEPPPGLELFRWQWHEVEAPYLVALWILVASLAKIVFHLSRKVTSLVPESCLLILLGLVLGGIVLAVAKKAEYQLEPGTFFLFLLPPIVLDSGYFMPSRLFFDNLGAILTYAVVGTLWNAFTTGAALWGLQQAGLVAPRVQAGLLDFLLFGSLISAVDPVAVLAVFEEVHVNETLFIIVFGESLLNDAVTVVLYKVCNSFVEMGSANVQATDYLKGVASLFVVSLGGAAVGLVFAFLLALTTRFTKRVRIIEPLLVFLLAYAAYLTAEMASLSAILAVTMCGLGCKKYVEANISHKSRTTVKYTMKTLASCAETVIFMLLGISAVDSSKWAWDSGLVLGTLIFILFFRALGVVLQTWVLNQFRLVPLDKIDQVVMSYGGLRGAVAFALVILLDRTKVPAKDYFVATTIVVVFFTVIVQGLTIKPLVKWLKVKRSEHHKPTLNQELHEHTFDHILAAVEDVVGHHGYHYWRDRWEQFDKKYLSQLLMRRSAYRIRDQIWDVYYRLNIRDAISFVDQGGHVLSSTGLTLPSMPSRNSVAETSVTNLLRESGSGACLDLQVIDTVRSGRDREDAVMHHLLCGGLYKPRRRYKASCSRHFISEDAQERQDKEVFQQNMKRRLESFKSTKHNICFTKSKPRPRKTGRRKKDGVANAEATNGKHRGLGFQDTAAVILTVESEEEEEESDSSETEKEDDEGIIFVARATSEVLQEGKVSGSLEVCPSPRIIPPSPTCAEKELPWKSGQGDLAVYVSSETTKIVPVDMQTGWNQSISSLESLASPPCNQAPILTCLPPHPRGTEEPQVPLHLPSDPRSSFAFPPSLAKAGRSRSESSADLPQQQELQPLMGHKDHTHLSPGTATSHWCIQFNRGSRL
Nature of the data set: Compound is screened in AP1 cells expressing human NHE-5 for sodium hydrogen exchange activity. In kind it is functional, cell-based. In short, it runs like this: as §1

The target of data set [8] is T3, Sodium/hydrogen exchanger 2 (Homo sapiens, UniProt Q9UBY0).
T3 sequence (Q9UBY0 whole entry): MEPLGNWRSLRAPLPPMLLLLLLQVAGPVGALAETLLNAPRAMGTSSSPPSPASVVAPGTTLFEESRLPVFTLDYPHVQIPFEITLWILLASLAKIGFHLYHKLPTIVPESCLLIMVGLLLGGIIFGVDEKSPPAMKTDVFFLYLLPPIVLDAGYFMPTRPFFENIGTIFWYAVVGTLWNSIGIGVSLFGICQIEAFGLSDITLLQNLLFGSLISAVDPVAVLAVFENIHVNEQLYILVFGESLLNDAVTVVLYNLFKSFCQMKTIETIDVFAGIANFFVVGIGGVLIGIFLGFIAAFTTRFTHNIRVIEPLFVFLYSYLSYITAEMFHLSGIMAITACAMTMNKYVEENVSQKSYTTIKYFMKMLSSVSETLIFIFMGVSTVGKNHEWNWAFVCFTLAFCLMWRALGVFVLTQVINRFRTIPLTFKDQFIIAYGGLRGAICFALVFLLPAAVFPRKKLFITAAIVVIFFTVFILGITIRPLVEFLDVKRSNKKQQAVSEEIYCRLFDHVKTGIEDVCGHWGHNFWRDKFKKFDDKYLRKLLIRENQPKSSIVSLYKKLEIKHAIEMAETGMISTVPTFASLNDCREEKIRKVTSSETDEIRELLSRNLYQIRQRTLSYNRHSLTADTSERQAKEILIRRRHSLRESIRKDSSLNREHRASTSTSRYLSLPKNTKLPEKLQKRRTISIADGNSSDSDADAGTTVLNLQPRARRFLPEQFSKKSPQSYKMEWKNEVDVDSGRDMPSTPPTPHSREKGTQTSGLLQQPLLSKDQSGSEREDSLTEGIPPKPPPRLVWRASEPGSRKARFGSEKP
Put plainly: Compound is screened in AP1 cells expressing human NHE-2 for sodium hydrogen exchange activity. It counts as functional, cell-based. In short, it runs like this:
as §1

Chain of Sodium/hydrogen exchanger 1 (P19634 whole entry, canonical isoform): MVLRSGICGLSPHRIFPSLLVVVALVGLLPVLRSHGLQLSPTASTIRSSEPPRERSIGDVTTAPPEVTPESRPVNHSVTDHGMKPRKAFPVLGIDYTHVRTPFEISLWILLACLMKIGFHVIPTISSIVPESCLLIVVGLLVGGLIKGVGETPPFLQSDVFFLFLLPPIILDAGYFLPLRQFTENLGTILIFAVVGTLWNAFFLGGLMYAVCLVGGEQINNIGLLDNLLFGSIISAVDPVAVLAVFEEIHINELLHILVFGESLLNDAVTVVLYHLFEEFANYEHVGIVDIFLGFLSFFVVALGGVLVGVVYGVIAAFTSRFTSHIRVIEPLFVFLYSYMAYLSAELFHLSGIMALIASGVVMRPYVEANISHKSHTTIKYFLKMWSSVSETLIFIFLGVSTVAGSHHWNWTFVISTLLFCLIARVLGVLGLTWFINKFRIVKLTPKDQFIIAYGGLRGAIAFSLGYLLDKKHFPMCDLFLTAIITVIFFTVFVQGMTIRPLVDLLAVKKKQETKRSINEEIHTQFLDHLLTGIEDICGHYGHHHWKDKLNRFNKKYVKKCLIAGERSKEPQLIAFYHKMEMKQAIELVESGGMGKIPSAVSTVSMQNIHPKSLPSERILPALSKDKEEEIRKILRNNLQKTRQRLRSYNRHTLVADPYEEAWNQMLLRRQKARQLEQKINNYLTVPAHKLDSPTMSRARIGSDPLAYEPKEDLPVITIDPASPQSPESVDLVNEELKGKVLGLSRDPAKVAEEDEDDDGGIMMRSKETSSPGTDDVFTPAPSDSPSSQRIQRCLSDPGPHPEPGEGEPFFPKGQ

A word on the IC50: it is the concentration at which inhibition is half-maximal. In turn, `Cc1cc([C@@H]2[C@@H](C(=O)N=C(N)N)C2(C)C)ccc1F` had an IC50 in data set [1] of 0.032 µM. In other words, the double-digit nanomolar range.

Consider `N=C(N)NC(=O)[C@H]1C[C@@H]1c1cccc([N+](=O)[O-])c1`, for which inhibition in data set [1] was half-maximal at 1.6 µM (IC50).

For orientation: bioavailability means dose-corrected exposure relative to a reference, in per cent. Lower therefore signals little systemic uptake. Broadly, the half-life is how long it takes for the measured level to halve. A lower half-life goes with fast loss. In general, clearance refers to a measure of how efficiently the substance is removed, as volume per time. A higher clearance goes with a high capacity for elimination. On to `N=C(N)NC(=O)[C@H]1C[C@@H]1c1cc(Cl)ccc1Cl`, for which, in data set [2], the bioavailability is 13%. The compound also gave a half-life in data set [3] of 3.4 h. Further, in data set [4], the clearance amounted to 143 mL/min/kg. Also, half-maximal inhibition in data set [1] (IC50) was put at 0.04 µM. Besides, in data set [5], the Vd stood at 21 L/kg.

Turning to `CC(C)c1cc([C@@H]2[C@@H](C(=O)N=C(N)N)C2(C)C)ccc1F`, the IC50 in data set [1] came to 0.017 µM.

Turning to `N=C(N)NC(=O)[C@H]1C[C@@H]1c1ccccc1Cl`, the concentration for half-maximal inhibition (IC50) in data set [1] came to 0.98 µM.

In data set [1], `CC(C)c1ccc([C@H]2C[C@@H]2C(=O)NC(=N)N)cc1` had an IC50 above 30 µM.

The compound `N=C(N)NC(=O)[C@H]1C[C@@H]1c1ccc(F)c(Br)c1` came in with an IC50 in data set [1] of 0.09 µM.

`CCc1cc([C@@H]2[C@@H](C(=O)NC(=N)N)C2(C)C)ccc1F`: half-maximal inhibition in data set [1] (IC50) required 0.005 µM.

As for `N=C(N)NC(=O)[C@H]1C[C@@H]1c1ccccc1`, the IC50 in data set [1] was 3.5 µM.

On to `N=C(N)NC(=O)[C@H]1C[C@@H]1c1ccc(F)cc1`, for which the IC50 in data set [1] was 1.6 µM. This IC50 lies about 2.2-fold lower than the previous one.

Take `CC1(C)[C@H](C(=O)N=C(N)N)[C@H]1c1cc(Cl)ccc1Cl`: in data set [2], the bioavailability was determined as 47%. In addition, the half-life in data set [3] is 8 h. Further, in data set [4], the clearance is 44 mL/min/kg. In data set [1], this compound gave an IC50 of 0.005 µM. In addition, the Vd in data set [5] came out at 23 L/kg.

Take `N=C(N)NC(=O)[C@H]1C[C@@H]1c1ccc(Cl)cc1`: half-maximal inhibition in data set [1] (IC50) required 2.9 µM.

On to `CC1(C)[C@H](C(=O)N=C(N)N)[C@H]1c1ccccc1`, for which the IC50 in data set [1] came to 0.069 µM.

With `COc1cccc([C@H]2C[C@@H]2C(=O)NC(=N)N)c1`, in data set [1], half-maximal inhibition (IC50) was put at 0.54 µM.

Compound `N=C(N)NC(=O)[C@H]1C[C@@H]1c1cccc2c1CCO2` came in with a bioavailability in data set [2] of 49%. The compound further showed a half-life in data set [3] of 1.3 h. The clearance in data set [4] was found to be 120 mL/min/kg. In addition, the IC50 in data set [1] turned out to be 0.12 µM. The Vd in data set [5] worked out at 6 L/kg.

Turning to `CC1(C)[C@H](C(=O)NC(=N)N)[C@H]1c1cccc(Cl)c1`, in data set [1], the IC50 was found to be 0.014 µM.

In data set [1], `COc1cccc([C@@H]2[C@@H](C(=O)NC(=N)N)C2(C)C)c1` showed an IC50 of 0.012 µM.

Regarding `N=C(N)NC(=O)[C@H]1C[C@@H]1c1cccc(Cl)c1`, half-maximal inhibition in data set [1] (IC50) was put at 0.28 µM. Compared with the last compound, the IC50 is about 23-fold higher.

For `N=C(N)NC(=O)[C@H]1C[C@@H]1c1ccc([N+](=O)[O-])cc1`, in data set [1], the IC50 was above 30 µM.

In data set [1], `CC1(C)[C@H](C(=O)N=C(N)N)[C@H]1c1ccc(F)c(Br)c1` had an IC50 of 0.003 µM. This counts as single-digit nanomolar.

For `CC1(C)[C@H](C(=O)NC(=N)N)[C@H]1c1cc(Cl)cc(Cl)c1`, in data set [1], half-maximal inhibition (IC50) required 0.006 µM.

The compound `CC1(C)[C@H](C(=O)N=C(N)N)[C@H]1c1cccc2c1CCO2` gave a bioavailability in data set [2] of 63%. The half-life in data set [3] is 3 h. In data set [4], this compound registered a clearance of 74 mL/min/kg. Besides, the IC50 in data set [1] is 0.009 µM; in data set [6], above 30 µM; in data set [7], 3.36 µM; in data set [8], 1.8 µM. Also, the Vd in data set [5] amounted to 8.6 L/kg.

For `CC(C)c1ccc(C(=O)NC(=N)N)cc1S(C)(=O)=O` [CARIPORIDE], the IC50 in data set [1] is 3.4 µM; in data set [6], above 30 µM; in data set [7] it was above 30 µM; in data set [8], 62 µM.

`Cc1cc(-n2cccc2)c(S(C)(=O)=O)cc1C(=O)NC(=N)N` [ENIPORIDE]: the IC50 in data set [1] is 0.38 µM; in data set [6] it was above 30 µM; in data set [7], above 30 µM; in data set [8], 17 µM.
